Rows were chosen to be rich in hits. Some 2.6% of all compounds tested hit in one or more screens of this group.
KCC2 mod – KCC2 (human) Cl- transport modulation. Q9H2X9. KCC2 cells, thallium flux FluoZin-2 fluorescence. B-score of Tl+ flux slope (higher = more flux/activation; lower = inhibition) at 10 µM. 2.2% of 190,000 active. AID 1456;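 active = thallium flux slope and its plate-corrected score both differing from the plate sample mean at a set confidence after two filtering rounds, in either direction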;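 also: slope of fluorescence scaled to starting intensity during 10 to 20 s after thallium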
CHT PAM – allosteric activators of human choline transporter CHT | CHT-expressing cells, membrane potential dye, choline EC20; active compounds read high; LV-AA mutant CHT in HEK293 cells | B-score at 10 µM | 0.49% of 310,000 active;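 active = initial fluorescence not abnormally high and integrated response B-score, plate-corrected, over 3 SD above library mean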
Target sequence (Q9GZV3 whole entry, looked up): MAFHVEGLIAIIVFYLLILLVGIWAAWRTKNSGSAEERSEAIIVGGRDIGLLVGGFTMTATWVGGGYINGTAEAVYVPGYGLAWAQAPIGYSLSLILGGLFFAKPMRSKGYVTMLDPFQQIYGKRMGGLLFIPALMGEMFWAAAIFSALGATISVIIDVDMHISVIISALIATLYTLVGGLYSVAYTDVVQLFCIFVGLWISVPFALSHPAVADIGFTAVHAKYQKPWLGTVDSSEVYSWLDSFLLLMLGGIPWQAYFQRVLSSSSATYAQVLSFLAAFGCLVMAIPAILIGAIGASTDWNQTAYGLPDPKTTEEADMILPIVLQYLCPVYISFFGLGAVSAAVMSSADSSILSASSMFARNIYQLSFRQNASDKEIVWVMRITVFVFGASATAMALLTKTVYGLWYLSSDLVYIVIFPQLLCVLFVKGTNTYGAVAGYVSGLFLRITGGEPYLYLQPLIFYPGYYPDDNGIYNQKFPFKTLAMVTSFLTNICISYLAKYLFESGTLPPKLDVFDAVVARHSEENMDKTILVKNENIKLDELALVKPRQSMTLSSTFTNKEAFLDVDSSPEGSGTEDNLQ
CHT block – human CHT choline transport inhibition; Q9GZV3; CHT-expressing cells, membrane potential dye, choline response; active compounds read low; B-score at 10 µM; 0.86% of 310,000 active;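 active = B-score over 3 SD under the library average, and starting fluorescence ratio not unusually high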;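 also: choline stimulus applied at its EC90 after an EC20 pre-addition; B-score computed on integrated fluorescence ratio after choline addition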
Rad51 HR inh – blocks human Rad51 in homologous recombination. Q06609. hRad51 DNA strand exchange, fluorescence dequenching. inhibition, % at 10 µM. 0.085% of 200,000 active. AID 1385;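 active = inhibition above 40% at the single screening dose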;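 also: 0% = DMSO control wells and 100% = blanks with heterologous ssDNA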
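Test system – preformed human Rad51 ssDNA filaments · Reagent – Donor/quencher-labelled 47-bp dsDNA substrate · Incubation – 37 °C 15-min filament assembly, 30-min compound preincubation, 15-min exchange · Signal – FRET fluorescence dequenching, excitation 485 nm, emission 520 nm · Read-out – percent inhibition from fluorescence, normalised to plate control and blank means · Benchmarks – plate control and blank wells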
CHT inh conf – confirmation of human choline transporter CHT inhibitors; shares compounds with CHT block; CHT activity remaining % of control (active compounds read low), % at 10 µM; CHT-expressing cells, choline membrane potential dye; LV-to-AA substituted CHT, HEK293 cells; 70% of 2,400 active;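 active = choline transporter activity left, mean of duplicates at 10 µM, below buffer-only control mean minus 3 SD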;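 also: depolarization triggered by choline at its EC90 following an EC20 pre-addition; 0% = hemicholinium-3 full block and 100% = buffer-only control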
HEK293 CHT ctr – activity in parental HEK293 cells lacking CHT; shares compounds with CHT block; membrane potential dye, choline response; active = decrease or increase beyond buffer ±3SD; membrane potential ratio readout (active if shifted either direction beyond buffer ±3SD; no single direction) at 10 µM; 4% of 2,400 active;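 also: parental cells lack the transporter so any hit is non-specific; ratio is peak minus trough fluorescence over baseline after EC90 choline challenge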
Active calls of the source: *; i = inactive; / = not tested or not shown; ! = repeats disagree.

SMILES	KCC2 mod	CHT PAM	CHT block	Rad51 HR inh	CHT inh conf	HEK293 CHT ctr
c1ccc(CCN2CCN(c3ncnc4c3cnn4-c3ccccc3)CC2)cc1	-1.05	i	-5.34*	-4.1	34.1%*	i
CSc1ccc(C(=O)C2CCCN(C(=O)c3ccsc3)C2)cc1 (stereo unspecified)	-2.76	i	-5.22*	9.4	68.8%*	i
COc1cc(OC)c2c(-c3ccccc3)cc(=O)oc2c1C(CCN1CCCC(C)C1)c1ccc(N(C)C)cc1 (stereo unspecified)	0.833	i	-5.96*	4.5	53.5%*	i
CCOc1ccc(N(CC)C(=O)c2cn(CC)c(=O)c3cc(OC)c(OC)cc23)cc1	/	i	i	/	/	/
CCOc1cc(/C=C2\SC(=S)N(NS(=O)(=O)c3ccccc3)C2=O)ccc1O	/	i	i	/	/	/
OCCCNc1nc(-c2ccccc2)nc2c1oc1ccccc12	-0.678	i	i	16.6	/	/
O/N=C/c1ccnc(SCc2ccccc2)n1	-1.83	i	-5.08*	8.0	59.1%*	i
CN(Cc1ccccc1)S(=O)(=O)c1ccc(Cl)c(C(=O)NCCCN2CCOCC2)c1	/	i	i	/	/	/
CCCCn1c(SCn2nnc3ccccc3c2=O)nc2cc(S(N)(=O)=O)ccc21	-0.697	i	-6.24*	-10.0	48.8%*	i
CC(CN1CCN(C)CC1)OC(=O)c1ccccc1Cl (stereo unspecified)	-0.961	i	-8.33*	/	11.9%*	i
CCCCC(CC)C(=O)NCc1ccccc1OC (stereo unspecified)	0.512	i	-5.63*	-3.1	i	i
COc1cc(/C=C2/C(=O)NN(c3ccc(Cl)cc3)C2=O)cc(Br)c1O	/	i	i	/	/	/
O=C(Nc1ccc(F)cc1)Nc1ccccc1NS(=O)(=O)c1cccs1	-0.278	i	-5.27*	2.3	i	i
O=C(N/N=C/c1cc(Cl)cc(Cl)c1O)c1ccncc1	i	i	i	-416.6	/	/
NCCCCCc1nnc(SCc2ccc(Cl)c(Cl)c2)o1	0.474	i	-5.41*	0.3	30.1%*	i
O=S(=O)(Nc1nc2ccccc2s1)c1ccc(Cl)s1	-1.1	i	-5.21*	-10.1	55.8%*	i
Cc1ccc(NC(=O)CN2C(=O)NC3(CCc4ccccc43)C2=O)cc1Cl (stereo unspecified)	-0.0834	i	-10.5*	13.3	33.5%*	i
Oc1cccc(-c2nc3ccc4ccccc4c3c3c2CCC3)c1	-0.355	i	i	-0.8	/	/
Oc1ccccc1/C=N/NC(=S)NCCc1ccccc1	/	i	i	/	/	/
O=C(COC(=O)c1cccc(Cl)c1)Nc1cc(Cl)ccc1Oc1ccccc1	-2.18	i	i	18.0	/	/
Cc1cc(=O)[nH]c(N2CCN(C(=O)c3ccco3)CC2)n1	/	i	i	/	/	/
CCOc1ncccc1C(=O)N1CCN(c2cccc(C)c2C)CC1	-0.632	/	/	2.0	/	/
Cc1c(NC(=O)CSc2ncccn2)c(=O)n(-c2ccccc2)n1C	-0.357	i	i	-2.3	/	/
Cc1ccccc1N=C/C=C1\N(C)c2ccccc2C1(C)C	-1.08	i	i	-4.7	/	/
C=CC[N+]1(CC#Cc2ccccc2)CCCC1	-0.0699	i	i	/	/	/
SMILES	KCC2 mod	CHT PAM	CHT block	Rad51 HR inh	CHT inh conf	HEK293 CHT ctr
Cc1cc(NC(=O)CCC(=O)N(CC(=O)NCC2CCCO2)c2ccc(C)c(C)c2)no1 (stereo unspecified)	/	i	i	/	/	/
CN(Cc1ccccc1)C(=S)Nc1ccc2nc3n(c(=O)c2c1)CCCCC3	0.0248	i	-6.96*	9.4	i	i
O=C(Nc1ccc(N2CCN(c3ncccc3C(F)(F)F)CC2)nc1)c1cccs1	-1.73	i	i	-11.1	/	/
CC(C)Sc1nc2ccc(Br)cc2[nH]1	-1.95	i	-5.51*	4.9	i	i
CCN1CCN(c2ncnc3c2cnn3-c2ccccc2)CC1	0.417	i	i	3.6	/	/
COc1ccccc1CCNC(=O)c1ccc(OC)c(OC2CCN(C(C)C)CC2)c1	/	i	-12*	/	8.6%*	i
CC(C)Sc1nnc(-c2ccc(S(=O)(=O)N3CCOCC3)cc2)n1C	/	i	i	/	/	/
Cc1ccc(S(=O)(=O)NC(CC(=O)NCC2CCCO2)c2ccccc2)cc1 (stereo unspecified)	0.527	i	i	-1.7	/	/
CC1c2[nH]c3ccccc3c2C[C@H]2C(=O)N(CCO)CC(=O)N12 (stereo partly specified)	/	i	i	/	/	/
Cc1ccc(C(=O)N2CCN(S(=O)(=O)c3ccccc3)CC2)s1	/	i	i	/	/	/
CCCCCc1c2c(cc(O)c1C(=O)O)OC(=O)c1c(cc(OC)cc1C(=O)CCCC)O2	-2.93	i	-5.33*	7.2	35.3%*	i
Nc1ncncc1-c1ccc([N+](=O)[O-])cc1	/	i	i	-11.1	/	/
O=c1c2c3c(sc2n2cnnc2n1CCc1ccccc1)CCCC3	/	i	i	10.3	/	/
O=C(Cc1ccccc1)Nc1nc(-c2cccs2)cs1	0.0458	i	i	-9.2	/	/
CN1CCN(c2ccc([N+](=O)[O-])cc2C(=O)c2ccc(Cl)cc2)CC1	/	i	-4.99*	-7.4	67.8%*	i
COc1cccc(N2CCN(C(c3ccccn3)c3nnnn3C(C)(C)C)CC2)c1 (stereo unspecified)	-0.891	i	-5.04*	-2.3	i	i
CC(=O)Nc1cc(NC(C)=O)cc(C(=O)OC(C)C(=O)Nc2ccc(S(=O)(=O)N3CCCC3)cc2)c1 (stereo unspecified)	/	i	-4.95*	/	44.8%*	i
O=C1CCC([N+](=O)[O-])C(c2ccc3c(c2)OCO3)N1 (stereo unspecified)	1.29	i	-11.6*	-2.6	i	i
COC(=O)c1ccc(C)c(NC(=S)NCc2ccc(Cl)cc2)c1	-0.0667	i	i	-14.9	/	/
Nn1c(SCc2ccccc2)nc2c(cnn2-c2ccccc2)c1=O	0.694	i	i	-17.5	/	/
Cc1cc(C)c(C(=O)Nc2ccc(S(=O)(=O)Nc3ccccn3)cc2)c(C)c1	/	i	-13.8*	/	5.0%*	i
O=C(Nc1ccccc1C(=O)NCCCN1CCOCC1)c1ccc(F)cc1	/	i	-7.94*	/	37.6%*	i
CN1C[C@@H]2C(c3ccc(C(F)(F)F)cc3)C3(c4cccnc4)CC2(C3)[C@H]1c1ccccc1 (stereo partly specified)	-0.0198	i	-5.19*	-3.4	69.8%*	i
CCCC(c1nnnn1C1CCCCC1)N1CCN(C2CCCC2)CC1 (stereo unspecified)	-0.0362	i	i	2.3	/	/
COc1cccc(NC(=S)N(Cc2ccc(C(=O)O)cc2)Cc2ccc(OC)c(OC)c2)c1	-0.52	i	-6.45*	/	51.5%*	i
CN(C(=O)Cn1cnc([N+](=O)[O-])n1)C1CCCCC1	/	i	i	/	/	/

Source: PubChem BioAssay (several laboratories)
